Bioassay records as filed in PubChem.
BAP1 inh = inhibitors of BAP1 deubiquitinase, primary screen, biochemical, Ub-AMC fluorescence, kinetic. calls only at 20 µM. Ubiquitin carboxyl-terminal hydrolase BAP1 (Homo sapiens), Q92560. recombinant BAP1, Ub-AMC hydrolysis fluorescence kinetic; hits give low values. 72,000 tested, 0.48% active;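 active = activity remaining at or below 50% of control, provided the compound also passes the data quality filters; inactive = the rest, including low values that fail the filters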;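 note: 100% = DMSO wells rate and 0% = substrate alone blank rate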
Ecoli WT expand = growth inhibitors of wild-type E. coli, primary screen, strain BW25113, expanded library, OD600; OD600 absorbance; growth inhibition, % at 100 µM; 98,000 tested, 0.15% active; AID 710, 2007;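 active = growth inhibition above about 50% at one test dose, limit read from the data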;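 note: growth measured after 20 h incubation at 37 °C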
Hsp90 inh = tumor Hsp90 inhibitors, primary screen, cell lysate, fluorescence polarization, NCI-N417 lysate; Heat shock protein HSP 90-alpha (Homo sapiens), P07900; Cy3B-geldanamycin FP displacement; inhibition, % at 30 µM; 64,000 tested, 0.35% active;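 active = inhibition above 50%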;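 note: 0% = tracer plus lysate wells and 100% = tracer alone without lysate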
tolC growth inh = growth inhibitors of E. coli tolC mutant, primary screen, strain BW25113 ΔtolC::kan, 384-well; OD615; growth inhibition, % at 10 µM (by protocol); 65,000 tested, 2.2% active; AID 573, 2007;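 active = growth inhibition at or above a cutoff equal to the mean over every tested compound plus 3 SD, cut at about 60% in these data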;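 note: growth measured after 20 h incubation at 37 °C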
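signal = optical density read at 615 nm | test system = E. coli ΔtolC::kan strain BW25113 | timing = 20 h compound exposure of bacteria at 37 °C | buffer or medium = LB medium plus 50 µg/mL kanamycin | compound dosing = 10 µM final, single dose | evaluation = % inhibition of E. coli growth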
M1 ag = M1 muscarinic receptor agonists, primary screen, CHO-M1 cells, Fluo-4 calcium, agonist mode | Fluo-4 calcium fluorescence; hits give high values | B-score at 10 µM | 64,000 tested, 3% active | AID 626, 2007;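 active = fluorescence rise, raw or as B-score row- and column-corrected plate score, outside the 99.7% band of its plate's samples, either direction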
M1 antagonist = antagonists of rat M1 muscarinic receptor. Muscarinic acetylcholine receptor M1 (Rattus norvegicus), P08482. CHO-M1 cells, Fluo-4 calcium, ACh EC80 antagonist mode; hits give low values. B-score at 10 µM. 64,000 tested, 3.4% active. AID 628, 2007;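 active = calcium fluorescence response, raw or row-and-column corrected B-score, differing from the plate sample mean either way at a set confidence level, mostly lower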
M1 agonist conf = rat M1 muscarinic receptor agonists, confirmation, CHO-M1 cells, Fluo-4 calcium, duplicate retest; shares compounds with M1 ag; Fluo-4 calcium fluorescence, agonist mode; actives lie on both sides; fluorescence change (max-min) at 10 µM; 1,700 tested, 19% active;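 active = fluorescence change differs from the solvent-only DMSO control mean at a set confidence level in both duplicate runs; inconclusive = differs from solvent-only control mean in just one of two runs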;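 note: an EC20 dose of acetylcholine follows compound addition during the same imaging run; raw fluorescence intensity difference in instrument units with no normalization to controls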
M4 agonist ctr = agonist activity at rat M4 receptor, confirmation, counter-screen for M1 allosteric modulator project, cell-based, agonist mode | CHO M4/Gqi5 cells, Fluo-4 calcium fluorescence; actives lie on both sides | shares compounds with M1 ag | 1,700 tested, 9% active | fluorescence change (max-min) at 10 µM | AID 1741, 2009;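 active = fluorescence change differing from the plate's solvent-only control wells at 99.7% confidence in both duplicates, whether higher or lower; inconclusive = differs from solvent controls in only one of two duplicates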
* marks the source's active call; other numbers are inactive results; i = inactive; ? = inconclusive; · = not tested or not shown. Only some compounds are listed: those with a hit (about 5.1% of all), similar ones and a draw of the others.

SMILES	BAP1 inh	Ecoli WT expand	Hsp90 inh	tolC growth inh	M1 ag	M1 antagonist	M1 agonist conf	M4 agonist ctr
O=C(Nc1ccc(C(F)(F)F)cc1)c1cccnc1N1CCOCC1	·	5	·	·	·	·	·	·
CC=CCOC(=O)C1=C(C)NC(=O)NC1c1cc(Cl)c(O)c(OC)c1 (stereo not given)	i	·	·	·	·	·	·	·
Cc1cc(C)n2nc(C(=O)Nc3ccc4c(c3)OCO4)nc2n1	i	3	3	-4	4.5*	0.26	?	-52
CCn1c(C(=O)N2CCCC(C(=O)O)C2)cc2sccc21 (stereo not given)	i	·	-2	-14	0.21	0.94	·	·
CCOc1ccccc1C(=O)NCC(=O)OCC(=O)N1C(C)CCCC1C (stereo not given)	i	6	2	8	-2.6*	-0.3	?	-84*
C=CCn1c(/N=C/c2ccc(N(C)C)cc2)nc2ccccc21	i	9	1	-5	15*	-1.2	118*	114
Cc1ccc(-c2noc(CN(C(=O)Cc3ccccc3)C(C)C)n2)cc1	·	0	·	·	·	·	·	·
COc1ccc(NC(=O)N(Cc2cc3cc(OC)ccc3[nH]c2=O)CC2CCCO2)cc1 (stereo not given)	·	3	-6	-1	4*	-0.44	?	-74*
COc1cc2c(C#N)c(N3CCN(C)CC3)nc(N)c2c(N)n1	·	8	·	·	·	·	·	·
CC12CCC(C(=O)N(c3ccc(S(N)(=O)=O)cc3)C1=O)C2(C)C (stereo not given)	i	·	·	·	·	·	·	·
CCCCOc1ccc(S(=O)(=O)Nc2cccnc2)cc1	i	-13	-2	13	4.9*	-1.5	-1.3	?
Cn1cnnc1SCc1cccc(Br)c1	·	10	·	·	·	·	·	·
Cc1cc2nnc(SCC(=O)O)n2c2ccccc12	i	·	·	·	·	·	·	·
Cc1c(C(=O)Nc2cccc(Cl)c2)oc2ccc(S(=O)(=O)N3CCC4(CC3)OCCO4)cc12	·	1	0	28	3.6*	-1.3	-3.4	-20
COc1ccc(C(=O)Nc2ccc(Oc3ccc(C)c(C)c3)cc2)cc1OC	i	·	·	·	·	·	·	·
Cc1c(C(=O)N2CCN(c3ccccc3F)CC2)sc2ncn(CC(=O)N3CCOCC3)c(=O)c12	i	-9	-2	-14	3.7*	-0.0089	-15	?
CCOCCOC(=O)C1=C(C)NC(=O)NC1c1ccc(OC)cc1 (stereo not given)	i	·	·	·	·	·	·	·
C=CCc1ccccc1OCC(O)CNC (stereo not given)	i	-3	-2	-13	0.04	-0.34	·	·
O=C(CSc1nnc(Cc2cccs2)n1C1CCCCC1)N1CCCc2ccccc21	i	-7	-3	12	3*	-2.2*	-8.9	-21
O=S(=O)(Nc1nc2ccccc2nc1N1CCN(c2ccccn2)CC1)c1ccc(Cl)cc1	·	-4	2	83*	9.2*	-0.32	46	?
N#C/C(C(=O)NCc1ccco1)=C1/SC(Cc2ccc(F)cc2)C(=O)N1c1ccccc1 (stereo not given)	i	-7	1	10	2.4*	0.19	-21	?
CC=CCOC(=O)C1=C(C)NC(=O)NC1c1ccc2c(c1)OCO2 (stereo not given)	i	·	·	·	·	·	·	·
Cc1ccc(CC2C(=O)N(CC(=O)O)C(=O)C2C)cc1 (stereo not given)	·	-1	·	·	·	·	·	·
O=C(Nc1cccc2ccccc12)c1cccc(N=Cc2cc(Cl)cc([N+](=O)[O-])c2O)c1	i	·	·	·	·	·	·	·
O=C(c1cccc(S(=O)(=O)Nc2ccc(Cl)cc2)c1)N1CCCc2ccccc21	i	·	·	·	·	·	·	·
O=C(Nc1ccc(S(=O)(=O)N2CCCCC2)cc1)c1ccncc1	i	2	2	11	-2.9*	-0.55	-22*	-72*
Cc1cc(C(=O)CSc2nnc(-c3cccs3)n2Cc2ccccc2)c(C)n1C	i	-15	-2	30	-0.033	0.2	·	·
